Activity calls are given as the source filed them. No cut-off for these calls is given here.

Data set [1] addresses ENaC alpha subunit (epithelial sodium channel subunit alpha) (Homo sapiens, UniProt P37088). Put plainly: Inhibition of S-3969-stimulated recombinant human ENaC alpha subunit expressed in HEK293 cells at 10 uM preincubated for 5 mins followed by S-3969 stimulation by FLIPR assay. Format: cell-based. The note with it: HEK293 cells expressing recombinant human ENaC alpha subunit. The procedure, abridged: (§1)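 HEK-293 cells transfected with human ENaC α, β and γ cDNA together, plated at 20 000 cells/well, incubated overnight at 37 °C. Loaded with membrane-potential red dye for 30 min at 37 °C. Compound preincubated 5 min in HEPES-buffered salt solution (pH 7.4, 0.3% DMSO), then stimulated with 1 µM S-3969, read on FLIPR. Signal normalized to agonist alone (100%) and agonist plus 30 µM benzamil (0%). n = 4 wells.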

Data set [2] has as its target ENaC beta subunit (epithelial sodium channel subunit beta) (Homo sapiens, UniProt P51168). Put plainly: Inhibition of S-3969-stimulated recombinant human ENaC beta subunit expressed in HEK293 cells at 10 uM preincubated for 5 mins followed by S-3969 stimulation by FLIPR assay. Type of data set: cell-based. The note with it: HEK293 cells expressing recombinant human ENaC beta subunit. In a few lines: as §1

Data set [3] deals with HT-1080. Put plainly: Antimetastatic activity against luciferase-tagged human HT1080 cells xenografted in NOD.Cg-Prkdc<scid>-IL2rg<tm1Wjl>SzJAusb mouse assessed as inhibition of late-stage lung metastasis at 7.5 mg/kg/day, ip administered from day -1 to day 20 measured day 21.
For data set [4], the target named is ENaC gamma subunit (epithelial sodium channel subunit gamma) (Homo sapiens, UniProt P51170). Put plainly: Inhibition of S-3969-stimulated recombinant human ENaC gamma subunit expressed in HEK293 cells at 10 uM preincubated for 5 mins followed by S-3969 stimulation by FLIPR assay. Format: cell-based. The note with it: HEK293 cells expressing recombinant human ENaC gamma subunit. In a few lines: as §1
ENaC gamma subunit (epithelial sodium channel subunit gamma), sequence (P51170 whole entry): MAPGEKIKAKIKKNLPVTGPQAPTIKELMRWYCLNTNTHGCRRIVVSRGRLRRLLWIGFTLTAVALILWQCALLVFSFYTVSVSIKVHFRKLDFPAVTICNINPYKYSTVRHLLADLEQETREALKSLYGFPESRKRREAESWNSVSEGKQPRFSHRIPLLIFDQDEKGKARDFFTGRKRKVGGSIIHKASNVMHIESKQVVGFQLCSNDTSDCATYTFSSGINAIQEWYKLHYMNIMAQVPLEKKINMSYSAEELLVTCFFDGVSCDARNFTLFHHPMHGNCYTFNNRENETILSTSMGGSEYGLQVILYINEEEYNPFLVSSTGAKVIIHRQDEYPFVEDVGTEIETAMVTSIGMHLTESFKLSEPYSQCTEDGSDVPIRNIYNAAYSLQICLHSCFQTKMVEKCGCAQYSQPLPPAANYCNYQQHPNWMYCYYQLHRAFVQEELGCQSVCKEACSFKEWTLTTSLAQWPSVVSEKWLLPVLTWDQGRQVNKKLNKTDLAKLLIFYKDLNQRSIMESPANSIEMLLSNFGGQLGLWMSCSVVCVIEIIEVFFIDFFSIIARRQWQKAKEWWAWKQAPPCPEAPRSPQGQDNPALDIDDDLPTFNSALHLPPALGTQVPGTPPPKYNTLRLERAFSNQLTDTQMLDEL

For data set [5], the system named is ASPC1. Put plainly: Antimetastatic activity against human AsPC1 cells xenografted in BALB/c nu/nu mouse co-implanted with human PSC assessed as reduction in metastasis lesions in liver at 75 mg/kg, po administered twice per week via gavage measured after 28 days post first dose by microscopic analysis. Type of data set: functional, organism-based. The procedure, abridged: (§2)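 Female athymic BALB/c nu/nu mice, 6–8 weeks old. 1×10^6 AsPC-1 and 1×10^6 human pancreatic stellate cells in 50 µL PBS injected into the pancreatic tail. Treatment randomized on day 7 (n = 4/group) for 4 weeks: 10 mg/kg/day ip in 50 mM sodium acetate pH 5.5/10% DMSO/1% Kolliphor HS-15, or gemcitabine 75 mg/kg by oral gavage twice weekly, or vehicle. At kill, liver scored for visible macrometastases, fixed in formalin, and 4 µm sections stained with H&E. Chi-square test.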
For orientation: Xenograft models place foreign cells or tissue in a host animal.

The subject of data set [6] is Homo sapiens. The data set can be described thus: Antimetastatic activity against human PSC xenografted in BALB/c nu/nu mouse co-implanted with human AsPC1 cells assessed as reduction in metastasis lesions in liver at 75 mg/kg, po administered twice per week via gavage measured after 28 days post first dose by microscopic analysis. Format: functional, organism-based. In a few lines: as §2

ENaC beta subunit (epithelial sodium channel subunit beta), sequence (P51168 whole entry): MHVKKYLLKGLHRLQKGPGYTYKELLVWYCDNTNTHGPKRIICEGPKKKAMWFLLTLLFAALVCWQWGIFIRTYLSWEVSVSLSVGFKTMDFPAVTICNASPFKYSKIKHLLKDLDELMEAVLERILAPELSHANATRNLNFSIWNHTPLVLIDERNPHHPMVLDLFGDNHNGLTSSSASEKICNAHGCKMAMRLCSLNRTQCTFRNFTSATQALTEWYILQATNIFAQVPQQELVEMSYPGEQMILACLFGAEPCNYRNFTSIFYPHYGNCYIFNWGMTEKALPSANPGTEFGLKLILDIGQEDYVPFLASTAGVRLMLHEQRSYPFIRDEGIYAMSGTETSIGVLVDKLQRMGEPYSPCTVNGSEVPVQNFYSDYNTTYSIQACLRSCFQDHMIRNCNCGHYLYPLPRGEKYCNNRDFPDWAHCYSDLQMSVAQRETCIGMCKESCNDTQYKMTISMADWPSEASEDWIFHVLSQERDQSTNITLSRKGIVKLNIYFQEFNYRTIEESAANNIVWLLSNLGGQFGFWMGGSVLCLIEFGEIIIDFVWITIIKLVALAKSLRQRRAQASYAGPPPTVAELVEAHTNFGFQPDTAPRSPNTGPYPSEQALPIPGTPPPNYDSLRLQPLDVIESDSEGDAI
ENaC alpha subunit (epithelial sodium channel subunit alpha), sequence (P37088 whole entry): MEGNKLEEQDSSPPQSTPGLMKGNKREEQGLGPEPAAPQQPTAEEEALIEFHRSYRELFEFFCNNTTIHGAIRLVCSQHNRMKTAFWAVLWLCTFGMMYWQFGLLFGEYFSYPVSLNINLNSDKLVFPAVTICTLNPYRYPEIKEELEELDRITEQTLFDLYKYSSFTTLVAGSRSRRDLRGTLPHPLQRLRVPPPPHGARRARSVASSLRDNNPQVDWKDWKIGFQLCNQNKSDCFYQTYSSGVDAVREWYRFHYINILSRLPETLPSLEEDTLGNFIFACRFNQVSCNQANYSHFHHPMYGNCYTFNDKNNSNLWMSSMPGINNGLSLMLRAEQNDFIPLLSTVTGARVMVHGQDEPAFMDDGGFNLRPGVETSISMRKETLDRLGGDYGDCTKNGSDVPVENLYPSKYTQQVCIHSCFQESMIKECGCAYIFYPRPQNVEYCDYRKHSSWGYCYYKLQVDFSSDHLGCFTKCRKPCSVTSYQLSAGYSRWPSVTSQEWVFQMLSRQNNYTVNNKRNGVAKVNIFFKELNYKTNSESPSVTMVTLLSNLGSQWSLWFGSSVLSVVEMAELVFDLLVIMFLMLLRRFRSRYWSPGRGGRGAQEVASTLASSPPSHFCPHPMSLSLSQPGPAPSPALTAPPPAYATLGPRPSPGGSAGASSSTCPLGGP

As to `N=C(N)NC(=O)c1nc(Cl)c(N)nc1N` [AMILORIDE], the inhibition at 5 min, 10 µM in data set [1], in data set [2] and in data set [4] was 68% in each case. The inhibition entry in data set [3] is “inactive”.

Take `Nc1ccn([C@@H]2O[C@H](CO)[C@@H](O)C2(F)F)c(=O)n1`: the outcome in data set [5] and in data set [6] was Active.

As a reminder, the inhibition is the percentage by which the read-out fell short of the control.

(Values after ChEMBL document CHEMBL4196166 (J Med Chem, 2018).)
